Active and inactive are the calls of the source. The calls are words filed in the database; no cut-off is given here.

The test system of data set [1] is Cynomolgus monkey. Kind of data set: Reduction of plasma insulin level in normal cynomolgus monkey at 3 mg/kg after 8 hrs. The format is functional, Macaca fascicularis. Further details: scale not given: the % may be the effect or the level left.
For data set [2], the system named is Cynomolgus monkey. Nature of the data set: Reduction of plasma insulin level in normal cynomolgus monkey at 1 mg/kg after 8 hrs. It counts as functional, Macaca fascicularis. On the set-up: scale not given: the % may be the effect or the level left.
Data set [3] can be described thus: Drug level in DIO-C57/B6 mouse fat in stress free condition at 30 mg/kg in food containing 0.5 mg/gram of high fat diet for 31 days measured on day 4 at 10 am. Further details: dose 30 mg/kg. The conditions noted are these: fat (adipose tissue), po, read-out: Drug uptake. It counts as ADME, organism-based.
A short description of data set [4]: Oral bioavailability in C57/B6 mouse at 10 mg/kg. The conditions noted are these: in vivo. The format is ADME, organism-based.
The nature of data set [5]: Drug level in DIO-C57/B6 mouse fat in stress free condition at 30 mg/kg in food containing 0.5 mg/gram of high fat diet for 31 days measured on day 4 at 10 pm. The format is ADME, organism-based. Further details: dose 30 mg/kg. The conditions noted are these: fat (adipose tissue), po, read-out: Drug uptake.
Data set [6] in a line: Cmax in C57/B6 mouse at 10 mg/kg, po. The conditions noted are these: in vivo. It counts as ADME, organism-based. Further details: dose 10 mg/kg, route oral.
A short description of data set [7]: Drug level in DIO-C57/B6 mouse serum in stress free condition at 30 mg/kg in food containing 0.5 mg/gram of high fat diet for 31 days measured on day 4 at 10 pm. The format is ADME, organism-based. Further details: dose 30 mg/kg. The note with it: po, read-out: Drug uptake.
The test system of data set [8] is Mus musculus. Nature of the data set: Reduction in glucose level in DIO-C57/B6 mouse serum in stress free condition administered compound at 0.5 mg/gram of high fat diet by 28 day food mix study. The format is functional, organism-based.
Data set [9] is described as follows: in vitro. The conditions noted are these: mouse, liver microsomes.
Data set [10] has as its system Mus musculus. Nature of the data set: Inhibition of 11betaHSD1 in DIO-C57B6 mouse liver at 30 mg/kg in food containing 0.5 mg/gram of high fat diet after 96 hrs. It counts as functional.
A short description of data set [11]: AUC in C57/B6 mouse at 10 mg/kg, po. The format is ADME, organism-based. Further details: dose 10 mg/kg, route oral. The conditions noted are these: plasma.
Data set [12] relates to Mus musculus. Kind of data set: Inhibition of 11betaHSD1 in C57Bl6 mouse epididymal fat tissue assessed as conversion of [3H]cortisone to [3H]cortisol at 10 mg/kg, po after 5 hrs. The note with it: C57Bl6, Adipose tissue. The format is functional. A digest of the protocol:
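Mice were killed 5 h after a single oral dose. Whole liver and epididymal fat were excised, and each intact tissue was incubated in medium containing [3H]-cortisone to measure ex vivo 11β-HSD1 activity.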

Data set [13] is described as follows: Tmax in C57/B6 mouse at 10 mg/kg, po. It counts as ADME, organism-based. Further details: dose 10 mg/kg, route oral. The note with it: in vivo.
A short description of data set [14]: Clearance in C57/B6 mouse at 2 mg/kg, iv. The conditions noted are these: in vivo. It counts as ADME, organism-based. On the set-up: dose 2 mg/kg, route intravenous.
Data set [15] in a line: Half life in C57/B6 mouse at 10 mg/kg, po. The format is ADME, organism-based. Further details: dose 10 mg/kg, route oral. The note with it: in vivo.
Data set [16] can be described thus: Drug level in DIO-C57/B6 mouse serum in stress free condition at 30 mg/kg in food containing 0.5 mg/gram of high fat diet for 31 days measured on day 4 at 10 am. It counts as ADME, organism-based. On the set-up: dose 30 mg/kg. The conditions noted are these: po, read-out: Drug uptake.
Data set [17] can be described thus: Half life in C57/B6 mouse at 2 mg/kg, iv. On the set-up: dose 2 mg/kg, route intravenous. The conditions noted are these: in vivo. The format is ADME, organism-based.
Data set [18] in a line: in vitro. The note with it: human, liver microsomes. For orientation: Liver microsomes are vesicles of endoplasmic reticulum, rich in cytochrome P450 enzymes.
The nature of data set [19]: Drug level in DIO-C57/B6 mouse liver in stress free condition at 30 mg/kg in food containing 0.5 mg/gram of high fat diet for 31 days measured on day 4 at 10 pm. It counts as ADME, organism-based. Further details: dose 30 mg/kg. The note with it: po, read-out: Drug uptake.
Data set [20] can be described thus: Drug level in DIO-C57/B6 mouse liver in stress free condition at 30 mg/kg in food containing 0.5 mg/gram of high fat diet for 31 days measured on day 4 at 10 am. It counts as ADME, organism-based. Further details: dose 30 mg/kg. The note with it: po, read-out: Drug uptake.
A short description of data set [21]: AUC in C57/B6 mouse at 2 mg/kg, iv. It counts as ADME, organism-based. On the set-up: dose 2 mg/kg, route intravenous. The note with it: plasma.
Data set [22] concerns Mus musculus. Kind of data set: Reduction in insulin level in DIO-C57/B6 mouse serum in stress free condition administered compound at 0.5 mg/gram of high fat diet by 28 day food mix study. It counts as functional, organism-based.
A short description of data set [23]: Volume of distribution at steady state in C57/B6 mouse at 2 mg/kg, iv. Further details: dose 2 mg/kg, route intravenous. The conditions noted are these: in vivo, read-out: Vdss. The format is ADME, organism-based.
Data set [24] can be described thus: Metabolic stability in human liver microsomes. It counts as ADME, Microsome. The note with it: read-out: Stability.
Data set [25] can be described thus: Metabolic stability in mouse liver microsomes. It counts as ADME, Microsome. The note with it: read-out: Stability.

Regarding `N#Cc1ccc(-c2ccc(S(=O)(=O)Nc3cccc(N)n3)cc2)cc1`, the figures for the Activity with Cynomolgus monkey [1] and in the data set with Cynomolgus monkey [2] were 60% and 54%, respectively.
Take `C[C@@H]1CN(c2ccc(F)cc2C(F)(F)F)CCN1S(=O)(=O)c1ccc(C(N)=O)cc1Cl`: the concentration at 744 h was 3620 ng/g in data set [3]; 3360 ng/g in data set [5]; 1090 ng/mL in [7]; 1140 ng/mL in data set [16]; 9540 ng/g in data set [19]; 8130 ng/g in data set [20]. Further, the bioavailability in data set [4] was found to be 50%. The compound further showed a Cmax in [6] of 1440 ng/mL. The result in the data set with Mus musculus [8] and in the data set on Mus musculus [22] was Active. The half-life is above 0.5 h in the data set “in vitro [9]”, 7.2 h in data set [15], 7.3 h in data set [17] and above 0.5 h in “in vitro [18]”. In the data set with Mus musculus [10], this compound returned an inhibition in vivo at 30 mg/kg of 95%. Besides, the AUC in data set [11] was 17000 ng·h/mL; in data set [21], 6740 ng·h/mL. Moreover, the inhibition in vivo at 10 mg/kg in the data set with Mus musculus [12] stood at 80%. In addition, in [13], the time of peak concentration (Tmax) amounted to 4 h. The clearance in data set [14] turned out to be 5 mL/min/kg. In data set [23], the Vd was determined as 2.6 L/kg.
As for `C[C@@H]1CN(c2ccc(F)cc2C(F)(F)F)CCN1S(=O)(=O)c1cccc(-n2cncn2)c1`, the results for the half-life in [24] and in [25] were 0.283 h and 0.2 h, respectively.

One may read the bioavailability as dose-corrected exposure relative to a reference, in per cent. A word on the Cmax: it is the maximum level reached in the sampled fluid or tissue. In general, inhibition in vivo refers to how much of the control response was suppressed. Broadly, the AUC is concentration integrated over time. In general, Tmax refers to the time from dosing to the highest level. What is called clearance is the volume of plasma or blood freed of the substance per unit of time.

For the origin of these results see ChEMBL document CHEMBL1152435, “Efficacious 11beta-hydroxysteroid dehydrogenase type I inhibitors in the diet-induced obesity mouse model” (J Med Chem, 2009).
